Measured values: ChEMBL document CHEMBL1156469 (2007)
The source made the active and inactive calls. The rule behind the calls is not given here.

Experiments:
[1] = Reversal of increase in pBMP2 expression in mouse MC3T3-E1 cells expressing small interfering RNA for FOXA1 protein at 1 uM by luciferase method; type: functional, cell-based
[2] = target: Forkhead box protein O3 (Homo sapiens) (UniProt O43524); assay: Reversal of induction of FOXO3a activity in human MDA-MB-231 cells transfected with FOXO3a-specific small interfering RNA; type: cell-based
Osteoblast [3] = assay: Effect on matrix metalloprotease 10 gene expression in rat primary osteoblast cells assessed as expression ratio of treated to untreated control by microarray analysis; type: functional
In short: (§1)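 Resveratrol-treated and vehicle-treated primary osteoblasts were profiled on a mouse osteogenesis-focused cDNA array (GEArray Q series) built to track gene expression during osteogenic differentiation. Each gene's signal in treated cells was expressed as a ratio to untreated control.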

MC3T3-E1 [4] = assay: Increase in BMP2 mRNA levels in mouse MC3T3-E1 cells at 1 uM by RT-PCR method; type: functional, cell-based; conditions: TDE = time-dependent effect
In short: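 Cells treated with 1 μm for 48 h; BMP-2 mRNA measured by quantitative real-time RT-PCR (SYBR Green, 0.5 μm each primer, 4 mm MgCl2, fluorescence read at 82 °C) and normalized.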

Osteoblast [5] = assay: Effect on fibronectin 1 gene expression in rat primary osteoblast cells assessed as expression ratio of treated to untreated control by microarray analysis; type: functional
MG-63 = assay: Increase in osteopontin levels in human MG63 cells at 1 uM after 72 hrs by ELISA; type: functional, cell-based
In short: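 Cells treated with 1 μm for 72 h; osteocalcin or osteopontin in culture medium by sandwich ELISA, HRP-streptavidin/TMB, 450 nm; percent change versus untreated control.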

T47D = assay: Reduction in anchorage-independent colony formation of human T47D cells at 1 uM by soft agar colony forming assay; type: functional, cell-based
In short: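 Seeded in 0.35% noble agar in DMEM/10% FBS over a 0.7% agar bed. Colonies of at least 50 μm counted after 3 weeks under a dissecting microscope, six replicates per treatment. Three separate experiments.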

[6] = target: RAC-alpha serine/threonine-protein kinase (Homo sapiens) (UniProt P31749); assay: Enhancement of Akt inactivation in human MDA-MB-231 cells transfected with dominant negative Akt mutant; type: cell-based
In short: (§2)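 MDA-MB-231 cells transfected with vector, constitutively active Akt or dominant negative Akt, treated ± compound; analyzed by Western blotting and BMP-2 promoter luciferase activity.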

Osteoblast [7] = assay: Effect on procollagen 9 alpha 3 gene expression in rat primary osteoblast cells assessed as expression ratio of treated to untreated control by microarray analysis; type: functional; in short: as §1
Rattus norvegicus [8] = assay: Increase in serum ALP activity in ovariectomized Wistar rat dosed orally after 10 weeks; type: functional, organism-based
In short: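 Female Wistar rats sham-operated or ovariectomized, fed compound orally every 2 days at indicated doses; femur/tibia BMD by DEXA under ketamine (87 mg/kg)/xylazine (13 mg/kg) anesthesia and serum ALP measured 10 weeks after surgery; n = 8/group, means ± S.D.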

MCF7 = assay: Antitumor activity against human MCF7 cells xenografted in SCID mouse orthotropic model assessed as inhibition of 17beta estradiol-induced tumor formation at 10 mg/kg for 2 days; type: functional; parameters: scale not given: the % may be the effect or the level left
In short: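 Tumor cells were inoculated orthotopically into the mammary fat pad of 6-week-old female SCID mice. […] Tumor volume was calculated as LW2/2. Tumor formation was scored as mice with tumors per total (20 per group), and tumor weight as mean ± S.D. Groups were compared by one-way ANOVA with LSD post-hoc comparisons.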

[9] = Reversal of increase in pBMP2 expression in rat primary osteoblast cells at 1 uM by luciferase method in presence of PP2; type: functional, cell-based
Osteoblast [10] = assay: Effect on procollagen 4 alpha 2 gene expression in rat primary osteoblast cells assessed as expression ratio of treated to untreated control by microarray analysis; type: functional; in short: as §1
[11] = Reversal of induction of BMP2 expression in mouse MC3T3-E1 cells at 1 uM by Western blot in presence of ICI-182780; type: functional, cell-based
[12] = target: Forkhead box protein O3 (Homo sapiens) (UniProt O43524); assay: Enhancement of FOXO3a activity in human MDA-MB-231 cells transfected with dominant negative Akt mutant; type: cell-based; in short: as §2
Rattus norvegicus [13] = assay: Increase in serum BMP2 levels in orally dosed ovariectomized Wistar rat after 10 weeks by ELISA relative to sham operated control; type: functional, organism-based
In short: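 Ovariectomized rats given indicated doses or estrogen by oral feeding; serum BMP-2 by ELISA 10 weeks after surgery; compared with sham-operated group; n = 8/group, means ± S.D.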

MC3T3-E1 [14] = assay: Reversal of increase in ER.DNA complex in mouse MC3T3-E1 cells expressing small interfering RNA for FOXA1 protein at 1 uM by RT-PCR; type: functional, cell-based
[15] = target: T1, Estrogen receptor (Mus musculus) (UniProt P19785); assay: Reversal of increase in DNA-binding activity of ERalpha in nuclear extracts of mouse MC3T3-E1 cells transfected with dominant-negative mutant Src expression vector by electrophoretic mobility shift assays; type: cell-based
T1 sequence (whole entry): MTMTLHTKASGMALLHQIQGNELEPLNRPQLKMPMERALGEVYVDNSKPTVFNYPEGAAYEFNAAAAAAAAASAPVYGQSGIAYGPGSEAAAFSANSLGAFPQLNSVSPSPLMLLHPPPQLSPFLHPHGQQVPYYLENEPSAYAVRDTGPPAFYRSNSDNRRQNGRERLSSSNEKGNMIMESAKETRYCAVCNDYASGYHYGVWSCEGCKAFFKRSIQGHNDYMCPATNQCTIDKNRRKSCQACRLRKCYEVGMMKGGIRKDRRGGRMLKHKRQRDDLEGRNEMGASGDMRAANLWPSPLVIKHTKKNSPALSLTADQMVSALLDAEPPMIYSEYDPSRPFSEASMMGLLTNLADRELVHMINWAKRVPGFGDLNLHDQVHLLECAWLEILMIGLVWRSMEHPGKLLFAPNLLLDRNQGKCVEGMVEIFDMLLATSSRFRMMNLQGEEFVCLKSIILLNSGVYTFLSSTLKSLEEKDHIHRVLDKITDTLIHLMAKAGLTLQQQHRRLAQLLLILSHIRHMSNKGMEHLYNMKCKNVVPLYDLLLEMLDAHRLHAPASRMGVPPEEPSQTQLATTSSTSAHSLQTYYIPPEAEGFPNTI
In short: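 Nuclear extracts of MC3T3-E1 cells. ER-binding probe [α-32P]dCTP end-labeled, 20-min binding at room temperature, 5-fold unlabeled competitor where used. Complexes resolved on 5% nondenaturing PAGE in Tris-borate-EDTA pH 8.3, then autoradiography.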

[16] = Reversal of induction of BMP2 expression in mouse MC3T3-E1 cells at 1 uM by Western blot in presence of short interfering ERalpha-RNA; type: functional, cell-based
MC3T3-E1 [17] = assay: Inhibition of etoposide-induced apoptosis in mouse MC3T3-E1 cells after 24 hrs by flow cytometry; type: functional, cell-based
In short: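 Cells washed in PBS, held 30 min in 0.5% Triton X-100/PBS/0.05% RNase A, then propidium iodide (50 μg/ml) added and kept on ice 15–30 min. Apoptosis is the hypodiploid fraction below the G0/G1 peak, by flow cytometry. Run in triplicate and repeated on three occasions.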

Osteoblast [18] = assay: Effect on secreted acidic cysteine rich glycoprotein gene expression in rat primary osteoblast cells assessed as expression ratio of treated to untreated control by microarray analysis; type: functional; in short: as §1

Forkhead box protein O3 (Homo sapiens), sequence (O43524 whole entry): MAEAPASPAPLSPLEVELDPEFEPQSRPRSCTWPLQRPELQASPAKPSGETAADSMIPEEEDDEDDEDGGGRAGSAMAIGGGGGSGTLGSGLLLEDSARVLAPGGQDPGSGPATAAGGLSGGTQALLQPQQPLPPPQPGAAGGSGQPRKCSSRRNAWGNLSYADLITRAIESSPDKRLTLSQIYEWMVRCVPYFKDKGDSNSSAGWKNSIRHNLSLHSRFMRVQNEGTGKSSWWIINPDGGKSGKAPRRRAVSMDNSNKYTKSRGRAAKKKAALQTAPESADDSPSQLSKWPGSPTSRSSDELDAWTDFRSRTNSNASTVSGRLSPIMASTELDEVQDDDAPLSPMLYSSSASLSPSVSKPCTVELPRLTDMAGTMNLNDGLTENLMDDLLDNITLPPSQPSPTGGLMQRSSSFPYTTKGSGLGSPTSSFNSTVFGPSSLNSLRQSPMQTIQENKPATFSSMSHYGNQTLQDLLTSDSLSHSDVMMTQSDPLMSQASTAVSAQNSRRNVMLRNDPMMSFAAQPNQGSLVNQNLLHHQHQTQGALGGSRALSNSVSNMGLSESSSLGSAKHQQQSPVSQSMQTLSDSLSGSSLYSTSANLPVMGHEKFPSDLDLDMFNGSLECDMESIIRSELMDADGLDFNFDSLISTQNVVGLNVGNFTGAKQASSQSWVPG
RAC-alpha serine/threonine-protein kinase (Homo sapiens), sequence (P31749 whole entry): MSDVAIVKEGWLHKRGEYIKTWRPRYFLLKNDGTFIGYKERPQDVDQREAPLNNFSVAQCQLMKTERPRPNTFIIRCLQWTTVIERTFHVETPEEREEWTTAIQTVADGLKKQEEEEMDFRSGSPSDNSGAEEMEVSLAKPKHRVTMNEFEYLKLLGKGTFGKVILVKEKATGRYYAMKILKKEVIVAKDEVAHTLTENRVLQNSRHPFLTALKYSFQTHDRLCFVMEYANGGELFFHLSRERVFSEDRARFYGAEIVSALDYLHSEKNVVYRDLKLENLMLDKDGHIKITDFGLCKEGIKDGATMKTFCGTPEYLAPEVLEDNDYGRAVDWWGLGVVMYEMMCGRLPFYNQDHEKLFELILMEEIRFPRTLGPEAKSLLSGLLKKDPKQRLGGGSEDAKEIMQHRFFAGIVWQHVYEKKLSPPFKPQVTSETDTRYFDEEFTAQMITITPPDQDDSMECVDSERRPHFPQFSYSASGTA

**Q.** For `Oc1ccc(/C=C/c2cc(O)cc(O)c2)cc1` [RESVERATROL], which Activity [1] is on record?
**A.** Active

**Q.** And the Activity [2]?
**A.** Active

**Q.** And the Ratio (Osteoblast [3])?
**A.** 1

**Q.** And the Activity (MC3T3-E1 [4])?
**A.** tde

**Q.** And the Ratio (Osteoblast [5])?
**A.** 8.76

**Q.** And the Activity (MG-63)?
**A.** Active

**Q.** What about the Activity (T47D) of the same compound?
**A.** Active

**Q.** What about the Activity [6] of the same compound?
**A.** Active

**Q.** And the Ratio (Osteoblast [7])?
**A.** 6.67

**Q.** What about the Activity (Rattus norvegicus [8]) of the same compound?
**A.** Dose-dependent effect

**Q.** What about the Activity (MCF7) of the same compound?
**A.** 40%

**Q.** And the Activity [9]?
**A.** Active

**Q.** What about the Ratio (Osteoblast [10]) of the same compound?
**A.** 4.48

**Q.** What about the Activity [11] of the same compound?
**A.** Active

**Q.** What about the Activity [12] of the same compound?
**A.** Active

**Q.** What about the Activity (Rattus norvegicus [13]) of the same compound?
**A.** Active

**Q.** What about the Activity (MC3T3-E1 [14]) of the same compound?
**A.** Active

**Q.** What about the Activity [15] of the same compound?
**A.** Active

**Q.** And the Activity [16]?
**A.** Active

**Q.** What about the Activity (MC3T3-E1 [17]) of the same compound?
**A.** Active

**Q.** And the Ratio (Osteoblast [18])?
**A.** 1.6
